Results pooled from the literature.
Organism: Acinetobacter baumannii
Read-out: microbial growth

For `CNc1nc(Cl)c2c(c1O)C(=O)C1=C(O)[C@]3(O)C(=O)C(C(N)=O)=C(O)[C@@H](N(C)C)[C@@H]3C[C@@H]1C2.Cl.Cl.Cl`, the MIC was 0.031 µg/mL (broth dilution; ATCC19606).
`NC[C@@H]1O[C@H](O[C@H]2[C@@H](O)[C@H](O[C@@H]3[C@@H](O)[C@H](N)C[C@H](N)[C@H]3O[C@H]3O[C@H](CO)[C@@H](O)[C@H](O)[C@H]3N)O[C@@H]2CO)[C@H](N)[C@@H](O)[C@@H]1O` gave an MIC of 2 to 4 µg/mL.
For `C[C@@H](O)[C@H]1C(=O)N2C(C(=O)O)=C(S[C@@H]3CN[C@H](C(=O)N(C)C)C3)[C@H](C)[C@H]12`, the MIC was 2 µM (broth dilution; KCCM40203; 16 h).
For `O=C(O)c1ccc(-n2cc(/C=N/Nc3cccc(Cl)c3)c(-c3cccc(F)c3)n2)cc1`, the MIC was 6.25 µg/mL (ATCCBAA1605).
The MIC of `O=C(CCc1ccc(O)c(O)c1)NCCCCCCCC[P+](c1ccccc1)(c1ccccc1)c1ccccc1.[Br-]` is reported as over 32 µg/mL (broth dilution; ATCC19606; 18 h).
With `O=C(O)c1ccc(-n2cc(/C=N/Nc3ccc(Br)cc3)c(-c3cccc(F)c3)n2)cc1` the MIC was 6.25 µg/mL (ATCCBAA1605).
For `CN(C)[C@@H]1C(O)=C(C(N)=O)C(=O)[C@@]2(O)C(O)=C3C(=O)c4c(cc5ccc(CN6CC(F)(F)C6)cc5c4O)C[C@H]3C[C@@H]12`, the MIC was 32 µg/mL (broth dilution; ATCC19606).
The MIC of `C[C@H]1COc2c(N3CCN(C)CC3)c(F)cc3c(=O)c(C(=O)O)cn1c23` is reported as 3.3 µM (broth dilution).
The MIC of `CCCCCCC/C=C/C(=O)N1C(=O)/C(=C(/C)O)C(=O)C1CCCCN` (stereo not shown) is reported as over 200 µg/mL (ATCC19606).
With `NCC[C@H](O)C(=O)N[C@@H]1C[C@H](N)[C@@H](O[C@H]2O[C@H](CN)[C@@H](O)[C@H](O)[C@H]2O)[C@H](O)[C@H]1O[C@H]1O[C@H](CO)[C@@H](O)[C@H](N)[C@H]1O` the MIC was 2 µg/mL.
The MIC of `CC[C@H]1OC(=O)[C@H](C)[C@@H](O[C@H]2C[C@@](C)(OC)[C@@H](O)[C@H](C)O2)[C@H](C)[C@@H](O[C@@H]2O[C@H](C)C[C@H](N(C)C)[C@H]2O)[C@](C)(O)C[C@@H](C)C(=O)[C@H](C)[C@@H](O)[C@]1(C)O` is reported as 50 µg/mL (ATCC19606).
`COc1c2c(c(O)c3cc(F)ccc13)C(=O)C1=C(O)[C@]3(O)C(=O)C(C(N)=O)=C(O)[C@@H](N(C)C)[C@@H]3C[C@@H]1C2` gave an MIC of 2 µg/mL (broth dilution; ATCC19606).
With `CC(NCCCNC(=O)c1ccc(Cl)s1)c1cc2cc(Br)ccc2[nH]1` (stereo not shown) the MIC was 32 µg/mL (broth dilution; ATCC19606).
The MIC of `CN(C)CC(C)(C)CNc1nc(F)c2c(c1O)C(=O)C1=C(O)[C@]3(O)C(=O)C(C(N)=O)=C(O)[C@@H](N(C)C)[C@@H]3C[C@@H]1C2.Cl` is reported as 4 µg/mL (broth dilution; ATCC19606).
`CC1(C)S[C@@H]2[C@H](NC(=O)C(C(=O)O)c3ccccc3)C(=O)N2[C@H]1C(=O)O` (stereo partly shown) has an MIC of 44.3 µM (broth dilution).
`N=C(N)NN=Cc1ccc(OC/C=C\COc2ccc(C=NNC(=N)N)cc2)cc1` gave an MIC of at most 51 µg/mL (ATCC19606; 16 h).
The MIC of `C/C(O)=C1\C(=O)C(CC(C)C)N(C(=O)CCCCCc2ccccc2)C1=O` (stereo not shown) is reported as over 200 µg/mL (ATCC19606).
`O=C(Nc1ccc([N+](=O)[O-])cc1F)c1ccccc1O` has an MIC of over 64 µg/mL (broth dilution; BAA1605).
With `CCCCCCC/C=C/C(=O)N1C(=O)/C(=C(/C)O)C(=O)C1CO` (stereo not shown) the MIC was over 200 µg/mL (ATCC19606).
For `CCCNc1nc(N(C)C)c2c(c1O)C(=O)C1=C(O)[C@]3(O)C(=O)C(C(N)=O)=C(O)[C@@H](N(C)C)[C@@H]3C[C@@H]1C2.Cl.Cl`, the MIC was over 32 µg/mL (broth dilution; ATCC19606).
For `CCCCCCC/C=C/C(=O)N1C(=O)/C(=C(\O)c2ccncc2)C(=O)C1CC(C)C` (stereo not shown), the MIC was over 200 µg/mL (ATCC19606).
The MIC of `C[C@H]1COc2c(N3CCN(C)CC3)c(F)cc3c(=O)c(C(=O)O)cn1c23` is reported as at most 0.125 µg/mL (broth dilution; ATCC19606).
With `CN(C)CCCNc1nc(Cl)c2c(c1O)C(=O)C1=C(O)[C@]3(O)C(=O)C(C(N)=O)=C(O)[C@@H](N(C)C)[C@@H]3C[C@@H]1C2.Cl` the MIC was over 32 µg/mL (broth dilution; ATCC19606).
The MIC of `O=C(O)c1ccc(-n2cc(/C=N/Nc3ccc(Cl)cc3)c(-c3ccc4ccccc4c3)n2)cc1` is reported as 12.5 µg/mL (ATCCBAA1605).
`CCCCCCC/C=C/C(=O)N1C(=O)/C(=C(/C)O)C(=O)C1CCC(=O)O` (stereo not shown) gave an MIC of over 200 µg/mL (ATCC19606).
The MIC of `O=C(CCCCCC[P+](c1ccccc1)(c1ccccc1)c1ccccc1)Nc1cc(O)c(O)c(O)c1.[Br-]` is reported as over 32 µg/mL (broth dilution; ATCC19606; 18 h).
The MIC of `N=C(N)c1ccc(OCc2cccc(COc3ccc(C(=N)N)cc3)c2)cc1` is reported as over 200 µg/mL (broth dilution; ATCC17978).
With `C[C@@H](O)[C@H]1C(=O)N2C(C(=O)O)=C(S[C@@H]3CN[C@H](C(=O)N(C)C)C3)[C@H](C)[C@H]12` the MIC was 0.5 µg/mL (broth dilution; ATCC19606).
`NC1CCc2c1[nH]c1ccc(Cl)c(Cl)c21` (stereo not shown) gave an MIC of 8 µg/mL (broth dilution; ATCC19606).
The MIC of `CNc1cccc2c(O)c3c(cc12)C[C@H]1C[C@H]2[C@H](N(C)C)C(O)=C(C(N)=O)C(=O)[C@@]2(O)C(O)=C1C3=O` is reported as over 32 µg/mL (broth dilution; ATCC19606).
With `N=C(N)c1ccc(OCc2ccccc2COc2ccc(C(=N)N)cc2)cc1` the MIC was over 200 µg/mL (broth dilution; ATCC17978).
With `O=C(Nc1ccc2c(c1)OC(F)(F)O2)Nc1ccc(Cl)c(C(F)(F)F)c1` the MIC was over 100 µM (DSM30007).
With `CN(Cc1ccc2cc3c(c(O)c2c1)C(=O)C1=C(O)[C@]2(O)C(=O)C(C(N)=O)=C(O)[C@@H](N(C)C)[C@@H]2C[C@@H]1C3)c1ccccc1` the MIC was 32 µg/mL (broth dilution; ATCC19606).
`O=C(CCCCCC[P+](c1ccccc1)(c1ccccc1)c1ccccc1)Nc1ccc(O)c(O)c1.[Br-]` has an MIC of over 32 µg/mL (broth dilution; ATCC19606; 18 h).
`CCCCCCC/C=C/C(=O)N1C(=O)/C(=C(/C)O)C(=O)C1Cc1ccc(OC(C)(C)C)cc1` (stereo not shown) has an MIC of over 200 µg/mL (ATCC19606).
The MIC of `O=C(O)c1ccc(-n2cc(/C=N/Nc3cccc(F)c3)c(-c3ccc4ccccc4c3)n2)cc1` is reported as 25 µg/mL (ATCCBAA1605).
`O=C(Cc1ccc(O)c(O)c1)NCCCCCCCC[P+](c1ccccc1)(c1ccccc1)c1ccccc1.[Br-]` gave an MIC of over 32 µg/mL (broth dilution; ATCC19606; 18 h).
With `CN(C)c1nc(NC(=O)CNC(C)(C)C)c(O)c2c1C[C@H]1C[C@H]3[C@H](N(C)C)C(O)=C(C(N)=O)C(=O)[C@@]3(O)C(O)=C1C2=O.Cl` the MIC was over 32 µg/mL (broth dilution; ATCC19606).
`N=C(N)c1ccc(OCc2cc(COc3ccc(C(=N)N)cc3)cc(-c3ccccc3)c2)cc1` has an MIC of over 200 µg/mL (broth dilution; ATCC17978).
For `CC(C)Oc1c(NC(=O)c2ccc(NC(=O)[C@H](CC(N)=O)NC(=O)c3ccc(NC(=O)c4ccc(C#N)cn4)cc3)cc2)ccc(C(=O)Nc2ccc(C(=O)O)cc2)c1O`, the MIC was 0.125 µg/mL (DSM30008).
